Test results taken from ChEMBL document CHEMBL1147809, “Tumor-cell-targeted methionine-enkephalin analogues containing unnatural amino acids: design, synthesis, and in vitro antitumor activity” (2006).
*1 amine or outer side, *2 acyl side, *3 side chain or, on linkers, in order; H or OH if unused. Where a SMILES comes first, the peptide text is derived from it. [ ]: non-standard residue; d: D form. X1 = O=C(C(N[*:1])C1C2CC3CC(C2)CC1C3)[*:2]; X2 = O=C(C1(N[*:1])C2CC3CC(C2)CC1C3)[*:2]

Key:
Format in all cases: functional
[1] = tested on: HeLa; assay: Antiproliferative activity against human HeLa cell line at 1000 uM relative to control
Procedure, shortened: (§1)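 Cells from ATCC grown as monolayers in DMEM with 10% FBS, 2 mM glutamine, penicillin/streptomycin, 37 °C, 5% CO2. Seeded at 2 × 10^4 cells/mL, and after 24 h the medium was replaced with fresh medium containing compound (water/10% DMSO stock, PBS working dilutions 10^-3 to 10^-6 M). Exposure was 72 h, then MTT read-out. Growth % = (A_peptide − A_blank)/(A_control − A_blank) × 100, with inhibition taken relative to untreated cells. Values are means of three experiments run in triplicate.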

[2] = tested on: HBL; assay: Antiproliferative activity against human HBL cell line at 10 uM relative to control; procedure, shortened: as §1
[3] = tested on: HBL; assay: Antiproliferative activity against human HBL cell line at 100 uM relative to control; procedure, shortened: as §1
[4] = tested on: HBL; assay: Antiproliferative activity against human HBL cell line at 1000 uM relative to control; procedure, shortened: as §1
[5] = tested on: HT-29; assay: Antiproliferative activity against human HT29 cell line at 10 uM relative to control; procedure, shortened: as §1
[6] = tested on: HT-29; assay: Antiproliferative activity against human HT29 cell line at 100 uM relative to control; procedure, shortened: as §1
[7] = tested on: HT-29; assay: Antiproliferative activity against human HT29 cell line at 1000 uM relative to control; procedure, shortened: as §1
[8] = tested on: SW-620; assay: Antiproliferative activity against human SW620 cell line at 10 uM relative to control; procedure, shortened: as §1
[9] = tested on: SW-620; assay: Antiproliferative activity against human SW620 cell line at 100 uM relative to control; procedure, shortened: as §1
[10] = tested on: SW-620; assay: Antiproliferative activity against human SW620 cell line at 1000 uM relative to control; procedure, shortened: as §1
[11] = tested on: Caco-2; assay: Antiproliferative activity against human Caco-2 cell line at 10 uM relative to control; procedure, shortened: as §1
[12] = tested on: Caco-2; assay: Antiproliferative activity against human Caco-2 cell line at 100 uM relative to control; procedure, shortened: as §1
[13] = tested on: Caco-2; assay: Antiproliferative activity against human Caco-2 cell line at 1000 uM relative to control; procedure, shortened: as §1
[14] = tested on: MCF7; assay: Antiproliferative activity against human MCF7 cell line at 10 uM relative to control
Procedure, shortened: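 MTT assay on monolayer cells grown in DMEM with 10% FBS, 2 mM glutamine, penicillin and streptomycin, at 37 °C in 5% CO2. Cells were plated at 2 × 10^4 cells/mL on day 0. After 24 h the medium was replaced with fresh medium containing compound (working dilutions in PBS from 10% DMSO/water stock), then incubated 72 h. Percent growth inhibition was calculated against untreated cells after blank subtraction. Values are means of three experiments run in triplicate.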

[15] = tested on: MCF7; assay: Antiproliferative activity against human MCF7 cell line at 100 uM relative to control; procedure, shortened: as §1
[16] = tested on: MCF7; assay: Antiproliferative activity against human MCF7 cell line at 1000 uM relative to control; procedure, shortened: as §1
[17] = tested on: HEp-2; assay: Antiproliferative activity against human HEp2 cell line at 10 uM relative to control; procedure, shortened: as §1
[18] = tested on: HEp-2; assay: Antiproliferative activity against human HEp2 cell line at 100 uM relative to control; procedure, shortened: as §1
[19] = tested on: HEp-2; assay: Antiproliferative activity against human HEp2 cell line at 1000 uM relative to control; procedure, shortened: as §1
[20] = tested on: HeLa; assay: Antiproliferative activity against human HeLa cell line at 10 uM relative to control; procedure, shortened: as §1
[21] = tested on: HeLa; assay: Antiproliferative activity against human HeLa cell line at 100 uM relative to control; procedure, shortened: as §1
[22] = tested on: SW-620; assay: Antiproliferative activity against human SW620 cell line at 1 uM relative to control; procedure, shortened: as §1
[23] = tested on: Caco-2; assay: Antiproliferative activity against human Caco-2 cell line at 1 uM relative to control; procedure, shortened: as §1
[24] = tested on: MCF7; assay: Antiproliferative activity against human MCF7 cell line at 1 uM relative to control; procedure, shortened: as §1
[25] = tested on: HEp-2; assay: Antiproliferative activity against human HEp2 cell line at 1 uM relative to control; procedure, shortened: as §1
[26] = tested on: HeLa; assay: Antiproliferative activity against human HeLa cell line at 1 uM relative to control; procedure, shortened: as §1
[27] = tested on: HBL; assay: Antiproliferative activity against human HBL cell line at 1 uM relative to control; procedure, shortened: as §1
[28] = tested on: HT-29; assay: Antiproliferative activity against human HT29 cell line at 1 uM relative to control; procedure, shortened: as §1

Compound | inhibition at 1000 µM [1] [%] | inhibition at 10 µM [2] [%] | inhibition at 1000 µM [4] [%] | inhibition at 10 µM [5] [%] | inhibition at 100 µM [6] [%] | inhibition at 1000 µM [7] [%] | inhibition at 10 µM [8] [%] | inhibition at 100 µM [9] [%] | inhibition at 1000 µM [10] [%] | inhibition at 10 µM [11] [%] | inhibition at 100 µM [12] [%] | inhibition at 1000 µM [13] [%] | inhibition at 1000 µM [16] [%] | inhibition at 10 µM [17] [%] | inhibition at 100 µM [18] [%] | inhibition at 1000 µM [19] [%] | inhibition at 10 µM [20] [%] | inhibition at 100 µM [21] [%] | inhibition at 1 µM [22] [%] | inhibition at 1 µM [23] [%] | also measured
CSCC[C@H](NC(=O)[C@H](Cc1ccccc1)NC(=O)CNC(=O)CNC(=O)[C@@H](N)Cc1ccc(O)cc1)C(=O)O | 22.3 | 1 | 10.8 | 15.9 | 16.1 | 19.3 | 12.7 | 15.3 | 19.1 | 6.4 | 8.4 | 3.2 | 15.4 | 4.5 | 2.4 | 3.3 | 11.4 | 12 | 18.9 | 4.2 | inhibition at 100 µM [3]: 4.5%; inhibition at 10 µM [14]: 4.1%; inhibition at 100 µM [15]: 7.6%; inhibition at 1 µM [24]: 3.6%; inhibition at 1 µM [25]: 5.2%; inhibition at 1 µM [26]: 2.3%; inhibition at 1 µM [27]: 0.4%; inhibition at 1 µM [28]: 14%
N[C@@H](Cc1ccc(O)cc1)C(=O)N[C@@H](C(=O)O)C1C2CC3CC(C2)CC1C3 (some centres undefined) | 20.5 | 4.7 | 7.3 | 8.3 | 10.5 | 21.8 | 10 | 9.4 | 18.7 | 21.4 | 17.5 | 16 | 18.7 | 4.9 | 1.9 | 16.2 | 17.1 | 11 | 10.7 | 22.2 | inhibition at 100 µM [3]: 2.7%; inhibition at 10 µM [14]: 2.6%; inhibition at 100 µM [15]: 7.7%; inhibition at 1 µM [24]: 1.6%; inhibition at 1 µM [25]: 8.5%; inhibition at 1 µM [26]: 7.2%; inhibition at 1 µM [27]: 3%; inhibition at 1 µM [28]: 0.7%
N[C@@H](Cc1ccc(O)cc1)C(=O)NC1(C(=O)O)C2CC3CC(C2)CC1C3 (some centres undefined) | 36.1 | 14 | 14 | 1.6 | 5.4 | 26.5 | 16.5 | 28.1 | 58.2 | 22.7 | 18.9 | 26.4 | 7.5 | 19.7 | 24.9 | 30.4 | 10 | 8.2 | 12.9 | 3.5 | inhibition at 100 µM [3]: 7.5%; inhibition at 10 µM [14]: 2.4%; inhibition at 1 µM [25]: 14.2%; inhibition at 1 µM [27]: 6.5%; inhibition at 1 µM [28]: 9.8%
N[C@@H](Cc1ccc(O)cc1)C(=O)N[C@@H](C(=O)NCC(=O)O)C1C2CC3CC(C2)CC1C3 (some centres undefined) | 28.2 | 1.2 | 19.4 | 3.8 | 12.4 | 22.4 | 13.5 | 13.5 | 25.3 | 6.9 | 8.1 | 8.6 | 15.6 | 4.9 | 12.6 | 26.4 | 11.7 | 11.6 | 17 | 8.1 | inhibition at 100 µM [3]: 3.3%; inhibition at 1 µM [25]: 4.6%; inhibition at 1 µM [26]: 11%; inhibition at 1 µM [28]: 7.6%
N[C@@H](Cc1ccc(O)cc1)C(=O)N[C@H](C(=O)O)C1C2CC3CC(C2)CC1C3 (some centres undefined) | 14.8 | 3.9 | 7.3 | 8.9 | 3.4 | 20.8 | 21.9 | 11.8 | 17.9 | 16.5 | 8.4 | 14.5 | 17.8 | 6.4 | 8.2 | 21.2 | 6.1 | 3.1 | 10.5 | 3.7 | inhibition at 10 µM [14]: 1.1%; inhibition at 100 µM [15]: 1.2%; inhibition at 1 µM [25]: 6.2%; inhibition at 1 µM [26]: 7.5%; inhibition at 1 µM [28]: 4.9%
N[C@@H](Cc1ccc(O)cc1)C(=O)N[C@H](C(=O)NCC(=O)O)C1C2CC3CC(C2)CC1C3 (some centres undefined) | 28.2 | 2.9 | 17.9 | 7.4 | 9.5 | 15.7 | 20.4 | 14.4 | 23.4 | 4.2 | 6.4 | 6.2 | 21.2 | 2 | 18.8 | 26.7 | 7.3 | 9.9 | 13.6 | 2.2 | inhibition at 100 µM [3]: 5.9%; inhibition at 1 µM [25]: 2.7%; inhibition at 1 µM [26]: 9.8%; inhibition at 1 µM [27]: 1.6%; inhibition at 1 µM [28]: 5.4%
CSCC[C@H](NC(=O)[C@H](Cc1ccccc1)NC(=O)CNC(=O)CNC(=O)[C@@H](N)Cc1ccc(O)cc1)C(=O)NC1(C(=O)O)C2CC3CC(C2)CC1C3 (some centres undefined) (H-YGGFM[X2]-OH) | 9.3 | 70.7 | 34.4 | – | – | 9.2 | – | – | – | 11.1 | – | 47 | 25.9 | 3.9 | – | 45 | – | – | – | – | inhibition at 10 µM [14]: 7.1%; inhibition at 100 µM [15]: 6.9%; inhibition at 1 µM [24]: 2.2%; inhibition at 1 µM [27]: 4.1%
CSCC[C@H](NC(=O)[C@H](Cc1ccccc1)NC(=O)CNC(=O)C(NC(=O)[C@@H](N)Cc1ccc(O)cc1)C1C2CC3CC(C2)CC1C3)C(=O)O (some centres undefined) (H-Y[X1]GFM-OH) | 24.1 | 4.5 | 23.2 | 6.6 | 5.1 | 14.5 | 13.1 | 14.6 | 38.4 | 10.9 | 12.1 | 8.1 | 29.9 | 25.8 | 34.7 | 44.5 | 9.5 | 15.4 | 26.4 | 17.7 | inhibition at 100 µM [3]: 11.4%; inhibition at 100 µM [15]: 9.6%; inhibition at 1 µM [25]: 13.7%; inhibition at 1 µM [26]: 8.5%; inhibition at 1 µM [27]: 2.4%; inhibition at 1 µM [28]: 16.2%
CSCC[C@H](NC(=O)[C@H](Cc1ccccc1)NC(=O)CNC(=O)C1(NC(=O)[C@@H](N)Cc2ccc(O)cc2)C2CC3CC(C2)CC1C3)C(=O)O (some centres undefined) (H-Y[X2]GFM-OH) | 28 | 1.4 | 18.3 | 11 | 7.9 | 23.7 | 15.5 | 24.7 | 29 | 8.4 | 18.5 | 10.6 | 22.8 | 10.1 | 16.8 | 36.1 | 10.2 | 13.3 | 12.2 | 3 | inhibition at 100 µM [3]: 2.4%; inhibition at 1 µM [25]: 1%; inhibition at 1 µM [26]: 4.9%; inhibition at 1 µM [27]: 0.8%; inhibition at 1 µM [28]: 3.3%
